Assay [1] has as its target T1, Heat shock protein HSP90 (Homo sapiens, UniProt P07900+P08238). Kind of assay: […] human epidermal growth factor 2 (Her-2) degradation in MCF-7 cells. The format is cell-based. The conditions noted are these: mcf7. In outline: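 MCF7 cells in DMEM with 10% FBS and 10 mM HEPES, treated at 65–70% confluence with compound (1000 nM down to 3 nM, half-log steps) for 16 h. Trypsinized cells stained with PE anti-Her-2 or PE isotype control (1 µg/mL, 15 min). Flow cytometry with 10,000 events; control-subtracted mean fluorescence versus DMSO cells. EC50 = 50% Her-2 degradation; n = 2.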

Assay [2] addresses T1, Heat shock protein HSP90. Description: Concentration required to inhibit biotin-GM binding to recombinant heat shock protein 90(rHsp90). The format is protein assay. In outline:
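rHsp90 coated in PBS overnight at 4 °C. Compound at 100–0.3 µM or DMSO for 60 min at 37 °C. Then 10 µM biotinylated geldanamycin 60 min and 20 µg/mL streptavidin-phycoerythrin 60 min, both at 37 °C, with washes between. Fluorescence read at ex 485/em 580 nm, minus an uncoated-well background. % binding inhibition calculated versus DMSO.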

The target of assay [3] is T1, Heat shock protein HSP90. Description: Concentration required to inhibit Bis-ANS activity by recombinant heat shock protein 90 (rHSP90) conformational assay. The essentials:
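Compound at 100–0.3 µM or DMSO for 60 min at 37 °C, then bis-ANS (0.1 mM stock) for 30 min at 37 °C. Fluorescence read at ex 393/em 484 nm, minus a no-protein background. IC50 = 50% inhibition of bis-ANS signal versus DMSO; n = 2.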

In general, IC50 refers to the concentration that gives 50% inhibition.

With `CO[C@H]1/C=C\C=C(/C)C(=O)NC2=CC(=O)C(NC(=O)c3ccc(CN4CCN(c5ccc([N+](=O)[O-])cc5)CC4)cc3)=C(C[C@@H](C)C[C@H](OC)[C@H](O)[C@@H](C)/C=C(\C)[C@@H]1OC(N)=O)C2=O`, the IC50 against Heat shock protein HSP90 [1] was determined as 200 nM; on Heat shock protein HSP90 [2], 1000 nM; at Heat shock protein HSP90 [3], 1300 nM.

Consider `CO[C@H]1/C=C\C=C(/C)C(=O)NC2=CC(=O)C(NC(=O)C(C)=O)=C(C[C@@H](C)C[C@H](OC)[C@H](O)[C@@H](C)/C=C(\C)[C@@H]1OC(N)=O)C2=O`, for which the IC50 was determined as 1700 nM against Heat shock protein HSP90 [1], 15000 nM on Heat shock protein HSP90 [2] and 20000 nM at Heat shock protein HSP90 [3].

For `COc1ccc(C(=O)NC2=C3C[C@@H](C)C[C@H](OC)[C@H](O)[C@@H](C)/C=C(\C)[C@H](OC(N)=O)[C@@H](OC)/C=C\C=C(/C)C(=O)NC(=CC2=O)C3=O)cc1`, the IC50 on Heat shock protein HSP90 [1] is 400 nM; at Heat shock protein HSP90 [2] it was 5000 nM; on Heat shock protein HSP90 [3], 4000 nM.

Turning to `CO[C@H]1/C=C\C=C(/C)C(=O)NC2=CC(=O)C(NC(=O)c3ccc(CN4CCc5ccccc5C4)cc3)=C(C[C@@H](C)C[C@H](OC)[C@H](O)[C@@H](C)/C=C(\C)[C@@H]1OC(N)=O)C2=O`, the half-maximal inhibitory concentration (IC50) on Heat shock protein HSP90 [1] was determined as 200 nM; on Heat shock protein HSP90 [2], 1000 nM; on Heat shock protein HSP90 [3] it was 1500 nM.

Take `CCOC(=O)NC1=C2C[C@@H](C)C[C@H](OC)[C@H](O)[C@@H](C)/C=C(\C)[C@H](OC(N)=O)[C@@H](OC)/C=C\C=C(/C)C(=O)NC(=CC1=O)C2=O`: the half-inhibitory concentration (IC50) on Heat shock protein HSP90 [1] was 260 nM; at Heat shock protein HSP90 [2], 3000 nM; at Heat shock protein HSP90 [3], 3000 nM.

Consider `CO[C@H]1/C=C\C=C(/C)C(=O)NC2=CC(=O)C(NC(=O)c3ccc(F)cc3)=C(C[C@@H](C)C[C@H](OC)[C@H](O)[C@@H](C)/C=C(\C)[C@@H]1OC(N)=O)C2=O`, for which the concentration for half-maximal inhibition (IC50) at Heat shock protein HSP90 [1] stood at 250 nM; on Heat shock protein HSP90 [2], 1500 nM; on Heat shock protein HSP90 [3], 1500 nM.

On to `COc1cccc(C(=O)NC2=C3C[C@@H](C)C[C@H](OC)[C@H](O)[C@@H](C)/C=C(\C)[C@H](OC(N)=O)[C@@H](OC)/C=C\C=C(/C)C(=O)NC(=CC2=O)C3=O)c1`, for which the IC50 against Heat shock protein HSP90 [1] is 180 nM; on Heat shock protein HSP90 [2], 1300 nM; on Heat shock protein HSP90 [3] it was 900 nM.

On to `C=CCNC(=O)NC1=C2C[C@@H](C)C[C@H](OC)[C@H](O)[C@@H](C)/C=C(\C)[C@H](OC(N)=O)[C@@H](OC)/C=C\C=C(/C)C(=O)NC(=CC1=O)C2=O`, for which the figures for the IC50 on Heat shock protein HSP90 [1] and at Heat shock protein HSP90 [2] were > 10000 nM and 35000 nM, respectively.

For `CO[C@H]1/C=C\C=C(/C)C(=O)NC2=CC(=O)C(NC(=O)c3ccc(CN4CCN(C5CCCCC5)CC4)cc3)=C(C[C@@H](C)C[C@H](OC)[C@H](O)[C@@H](C)/C=C(\C)[C@@H]1OC(N)=O)C2=O`, the figures for the IC50 against Heat shock protein HSP90 [1], on Heat shock protein HSP90 [2] and on Heat shock protein HSP90 [3] were 600 nM, 5500 nM and 5800 nM, respectively.

As for `CO[C@H]1/C=C\C=C(/C)C(=O)NC2=CC(=O)C(NC(=O)c3ccc(CN4CCCCC4)cc3)=C(C[C@@H](C)C[C@H](OC)[C@H](O)[C@@H](C)/C=C(\C)[C@@H]1OC(N)=O)C2=O`, the figures for the IC50 against Heat shock protein HSP90 [1], at Heat shock protein HSP90 [2] and on Heat shock protein HSP90 [3] were > 10000 nM, 2500 nM and 2100 nM, respectively.

For the molecule `CO[C@H]1/C=C\C=C(/C)C(=O)NC2=CC(=O)C(NC(=O)c3ccc(CCl)cc3)=C(C[C@@H](C)C[C@H](OC)[C@H](O)[C@@H](C)/C=C(\C)[C@@H]1OC(N)=O)C2=O`, the IC50 on Heat shock protein HSP90 [1] came to 550 nM; on Heat shock protein HSP90 [2], 4000 nM; at Heat shock protein HSP90 [3] it was 2000 nM.

As for `CO[C@H]1/C=C\C=C(/C)C(=O)NC2=CC(=O)C(NC(=O)c3ccccc3)=C(C[C@@H](C)C[C@H](OC)[C@H](O)[C@@H](C)/C=C(\C)[C@@H]1OC(N)=O)C2=O`, the results for the IC50 against Heat shock protein HSP90 [1], at Heat shock protein HSP90 [2] and at Heat shock protein HSP90 [3] were 200 nM, 4000 nM and 3000 nM, respectively.

`CO[C@H]1/C=C\C=C(/C)C(=O)NC2=CC(=O)C(NC(=O)c3cccc(CCl)c3)=C(C[C@@H](C)C[C@H](OC)[C@H](O)[C@@H](C)/C=C(\C)[C@@H]1OC(N)=O)C2=O`: the values for the IC50 against Heat shock protein HSP90 [1] and at Heat shock protein HSP90 [3] were 1000 nM and 10000 nM, respectively.

(Values after ChEMBL document CHEMBL1149179, “Synthesis and biological evaluation of a new class of geldanamycin derivatives as potent inhibitors of Hsp90” (J Med Chem, 2004).)
